Among the data in ChEMBL document CHEMBL1153346, “Structure-activity study of pentamidine analogues as antiprotozoal agents” (J Med Chem, 2009) are Survival, IC50 and selectivity ratio values, retold here.

Data set [1] relates to Trypanosoma brucei rhodesiense. Description: Antitrypanosomal activity against Trypanosoma brucei rhodesiense STIB900 trypomastigotes infected in NMRI mouse assessed as mouse survival at 10 mg/kg, ip administered from day 3 to day 6 postinfection. Particulars: route intraperitoneal. Type of data set: functional. The procedure, abridged:
(§1)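 STIB900 acute mouse model. Dosing was intraperitoneal, daily for four days, in DMSO diluted with water to 10% final DMSO. An infected untreated control group was kept. Tail blood was checked for parasitemia to day 60, and deaths were recorded to give mean survival days. Mice surviving and aparasitemic at day 60 counted as cured.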

In another data set the test system is L6. Description: Cytotoxicity against rat L6 cells after 70 hrs by alamar blue assay. Type of data set: cell-based. The conditions noted are these: L6, 70 h. In outline:
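L6 rat myoblasts, 4000 per well, in RPMI 1640 with 2 mM L-glutamine, HEPES, NaHCO₃ and 10% FBS. Exposed to serial dilutions (DMSO ≤1%) for 70 h at 37 °C in humidified 5% CO₂. Resazurin then added for 2-3 h; fluorescence read at ex 536/em 588 nm. IC50 from sigmoidal curves; two independent runs in duplicate.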

The nature of data set [2]: Selectivity index, ratio of IC50 for rat L6 cells to IC50 for chloroquine-resistant Plasmodium falciparum K1. The conditions noted are these: read-out: Ratio IC50. Type of data set: toxicity, cell-based. The procedure, abridged: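 Ratio of L6 IC50 to K1 IC50. L6 cells: Alamar blue assay after 70 h, 37 °C. K1: [3H]-hypoxanthine incorporation in infected red cells over 48 + 24 h at 37 °C under low O2. IC50s from sigmoidal curves, two independent runs in duplicate.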

Data set [3] can be described thus: Selectivity index, ratio of IC50 for rat L6 cells to IC50 for Trypanosoma brucei rhodesiense STIB900 trypomastigotes. Type of data set: toxicity, cell-based. The conditions noted are these: read-out: Ratio IC50. The procedure, abridged:
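Ratio of L6 IC50 to STIB900 IC50. L6 cells: 4000/well in RPMI 1640 with 10% FBS, 70 h at 37 °C. Bloodstream forms: 2000/well in supplemented MEM with 15% horse serum, 70 h at 37 °C. Both read by Alamar blue fluorescence; IC50s from sigmoidal curves, two independent runs in duplicate.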

A short description of data set [4]: Selectivity index, ratio of IC50 for rat L6 cells to IC50 for Leishmania donovani MHOM/SD/62/1S-CL2D axenic amastigotes. Type of data set: toxicity, cell-based. Particulars: read-out: Ratio IC50. The procedure, abridged:
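Amastigotes: 6 × 10⁴ parasites/well with 2-fold dilutions, 72 h at 37 °C in 5% CO2. Growth read by tetrazolium CellTiter absorbance at 490 nm; IC50 from a four-parameter dose-response fit.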

In data set [5] the test system is Trypanosoma brucei rhodesiense. Description: Antiprotozoal activity against Trypanosoma brucei rhodesiense STIB900 trypomastigotes after 70 hrs by alamar blue assay. Type of data set: functional, organism-based. In outline:
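Bloodstream forms, 2000 per well, in MEM with Earle's salts plus 0.2 mM 2-mercaptoethanol, 1 mM pyruvate, 0.5 mM hypoxanthine and 15% heat-inactivated horse serum. Exposed to serial dilutions (DMSO ≤1%) for 70 h at 37 °C in 5% CO₂. Resazurin then added for a further 2-6 h. IC50 from sigmoidal curves; two independent runs in duplicate.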
A general note: The colour change of resazurin is a common sign of viable cells or microbes.

For a further data set, the system named is Leishmania donovani. Description: Antiprotozoal activity against Leishmania donovani MHOM/SD/62/1S-CL2D axenic amastigotes after 72 hrs. Type of data set: functional, organism-based. The procedure, abridged:
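L. donovani axenic amastigotes, adapted from promastigotes and grown in amastigote medium at 37 °C. 6 × 10⁴ parasites per well with 2-fold compound dilutions (DMSO ≤1%), incubated 72 h at 37 °C in humidified 5% CO₂. Growth read by tetrazolium (CellTiter) absorbance at 490 nm. IC50 from a four-parameter dose-response fit. Average of duplicate determinations.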

Another data set has as its system Plasmodium falciparum. In words: Antiprotozoal activity after 48 hrs against chloroquine-resistant Plasmodium falciparum K1 infected erythrocytes by [3H]hypoxanthine uptake. Type of data set: functional, organism-based. In outline:
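Erythrocytic stages in infected human red cells (hematocrit 1.25%, parasitemia 0.3%) in supplemented RPMI 1640 with Albumax II. Serial dilutions incubated at 37 °C in 93% N2/4% CO2/3% O2. [3H]-hypoxanthine (0.5 µCi/well) added at 48 h, then 24 h more. Incorporation counted by scintillation. IC50 from sigmoidal curves; two independent runs in duplicate.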

Data set [6] has as its system Trypanosoma brucei rhodesiense. In words: Antitrypanosomal activity against Trypanosoma brucei rhodesiense STIB900 trypomastigotes infected in NMRI mouse assessed as mouse survival at 20 mg/kg, ip administered from day 3 to day 6 postinfection. Type of data set: functional. Particulars: route intraperitoneal. In outline: as §1
Data set [7] deals with Trypanosoma brucei rhodesiense. In words: Antitrypanosomal activity against Trypanosoma brucei rhodesiense STIB900 trypomastigotes infected in NMRI mouse assessed as mouse survival at 5 mg/kg, ip administered from day 3 to day 6 postinfection. Type of data set: functional. Particulars: route intraperitoneal. The procedure, abridged: as §1

On to `Cl.Cl.N=C(N)c1cccc(OCCCOc2cccc(C(=N)N)c2)c1`, for which the Survival in [1] is above 40 days; in [6], above 32.8 days. In addition, the IC50 (in general, the midpoint of a concentration-inhibition curve) in the data set with L6 was 16.2 µM; in data set [5], 0.052 µM; with Leishmania donovani, 6.07 µM; in the data set on Plasmodium falciparum, 0.017 µM. Also, the selectivity ratio in data set [2] is 953; in data set [3] it was 312; in data set [4], 3.

Take `Cl.N=C(N)c1ccc(NCCCCCNc2ccc(C(=N)N)cc2)cc1`: the IC50 is 0.95 µM with L6, below 0.001 µM in data set [5], 0.502 µM in the data set with Leishmania donovani and 0.006 µM in the data set on Plasmodium falciparum. The selectivity ratio in [2] was 158; in data set [3], above 950; in data set [4] it was 2. Further, in data set [7], the Survival is above 29.3 days.

As to `Cl.N=C(N)c1ccc(OCCCCCOc2ccc(C(=N)N)cc2)cc1` [PENTAMIDINE HYDROCHLORIDE], the Survival in data set [1] is above 43.5 days; in data set [6] it was above 44.3 days. The results for the IC50 (in data set [5]; in the data set with Plasmodium falciparum) were 0.007 µM and 0.014 µM, respectively.

With `Cl.Cl.N=C(N)c1ccc(OCCCOc2ccc(C(=N)N)cc2N)c(N)c1`, the IC50 in the data set with L6 came to 68.7 µM; in data set [5], 0.156 µM; in the data set with Plasmodium falciparum, 0.027 µM. Also, the figures for the selectivity ratio in data set [2] and in [3] were 2540 and 440, respectively. The Survival in data set [6] was above 40 days.

For the compound `Cl.Cl.N=C(N)c1ccc(OCCCCCOc2ccc(C(=N)N)c(F)c2)cc1F`, the Survival in [1] is above 33 days. Further, the IC50 in the data set on L6 came to 6.9 µM; in data set [5], 0.013 µM; with Leishmania donovani, 1.88 µM; in the data set with Plasmodium falciparum, 0.015 µM. In addition, the selectivity ratio in [2] came out at 460; in [3] it was 531; in [4] it was 4.

As to `c1cc(OCCCCCOc2cccc(C3=NCCN3)c2)cc(C2=NCCN2)c1`, the IC50 in the data set with L6 is 100 µM; in data set [5] it was 1.49 µM; in the data set with Leishmania donovani it was 22.4 µM; in the data set on Plasmodium falciparum it was 0.024 µM. In addition, the figures for the selectivity ratio in data set [2], in data set [3] and in data set [4] were 4170, 67 and 4, respectively.

Take `N=C(N)c1ccc(S(=O)(=O)CCCCCS(=O)(=O)c2ccc(C(=N)N)cc2)cc1`: the IC50 in the data set with L6 is above 174 µM; in data set [5], 28.1 µM; in the data set with Leishmania donovani, above 100 µM; in the data set with Plasmodium falciparum it was 0.098 µM. Besides, the selectivity ratio was above 1780 in data set [2], above 6 in data set [3] and 2 in [4].

As to `Cl.Cl.N=C(N)c1cccc(OCCCCCCOc2cccc(C(=N)N)c2)c1`, the IC50 with L6 turned out to be 17.1 µM; in [5], 0.075 µM; in the data set on Leishmania donovani, 2.38 µM; with Plasmodium falciparum it was 0.013 µM. Besides, the selectivity ratio in data set [2] came out at 1320; in data set [3], 228; in data set [4], 7. For the same compound, the Survival in data set [6] was above 36 days.

For `c1cc(OCCCCCCOc2cccc(C3=NCCN3)c2)cc(C2=NCCN2)c1`, the IC50 turned out to be 99 µM in the data set with L6, 0.875 µM in data set [5], 21.9 µM in the data set on Leishmania donovani and 0.02 µM in the data set on Plasmodium falciparum. Further, the results for the selectivity ratio in [2], in data set [3] and in data set [4] were 4950, 113 and 5, respectively.

Regarding `CC(C)NC(=N)c1ccc(OCCCOc2ccc(C(=N)NC(C)C)cc2)cc1.Cl.Cl`, in data set [1], the Survival is above 38.5 days. Further, the IC50 with L6 was above 192 µM; in data set [5] it was 0.093 µM; in the data set on Leishmania donovani, 7.11 µM; in the data set with Plasmodium falciparum, 0.025 µM. Further, the values for the selectivity ratio in [2], in data set [3] and in data set [4] were above 7680, above 2060 and above 27, respectively.

As to `CC(C)NC(=N)c1cccc(OCCCCCOc2cccc(C(=N)NC(C)C)c2)c1`, the IC50 with L6 was above 175 µM; in data set [5] it was 0.416 µM; with Leishmania donovani, 15.4 µM; in the data set on Plasmodium falciparum, 0.004 µM. Moreover, the selectivity ratio in data set [2] is above 43800; in data set [3], above 421; in [4] it was above 11.

As for `CC(C)NC(=N)c1ccc(OCCCCCOc2ccc(C(=N)NC(C)C)cc2)cc1.Cl.Cl`, the IC50 in the data set with L6 amounted to 150 µM; in [5], 0.027 µM; with Leishmania donovani, 17.8 µM; with Plasmodium falciparum, 0.003 µM. The selectivity ratio in data set [2] is 50000; in data set [3], 5560; in data set [4] it was 8. The Survival in [7] is above 41.3 days.

Take `COc1cc(C2=NCCN2)ccc1OCCCOc1ccc(C2=NCCN2)cc1OC.Cl.Cl`: the Survival in data set [1] was above 32.8 days; in [6], above 60 days. Besides, the IC50 in the data set on L6 was 105 µM; in [5], 0.09 µM; in the data set with Leishmania donovani, 34.6 µM; with Plasmodium falciparum, 0.055 µM. The values for the selectivity ratio in [2], in data set [3] and in data set [4] were 1910, 1170 and 3, respectively.

Regarding `CCOC(=O)c1cc(C(=N)N)ccc1OCCCCCOc1ccc(C(=N)N)cc1C(N)=O`, the IC50 with L6 is above 165 µM; in [5], 0.011 µM; in the data set on Leishmania donovani, 52.1 µM; with Plasmodium falciparum, 0.014 µM. In addition, the selectivity ratio in [2] is above 11800; in [3], above 15000; in data set [4], above 3.

As for `Cl.Cl.N=C(N)c1ccc(OCCCOc2ccc(C3=NCCN3)cc2)cc1`, in data set [1], the Survival was above 26.8 days. Also, the IC50 came out at 71.6 µM in the data set with L6, 0.018 µM in data set [5], 2.98 µM in the data set on Leishmania donovani and 0.018 µM in the data set on Plasmodium falciparum. The values for the selectivity ratio in [2], in [3] and in data set [4] were 3980, 3980 and 24, respectively.

With `CC(C)NC(=N)c1ccc(OCCCCCOc2ccc(C(=N)NC(C)C)c(O)c2)cc1O`, the IC50 in the data set with L6 was above 156 µM; in data set [5], 14.7 µM; in the data set with Leishmania donovani, above 100 µM; in the data set on Plasmodium falciparum, 0.581 µM. The values for the selectivity ratio in data set [2], in data set [3] and in [4] were above 269, above 11 and 2, respectively.

Consider `Fc1cc(OCCCCCOc2ccc(C3=NCCN3)c(F)c2)ccc1C1=NCCN1`, for which the IC50 in the data set on L6 is 23.2 µM; in [5], 4.46 µM; in the data set on Leishmania donovani it was 52.6 µM; in the data set with Plasmodium falciparum it was 0.544 µM. Also, the selectivity ratio came out at 43 in data set [2], 5 in [3] and 0.4 in [4].

Take `Cl.Cl.N=C(N)c1ccc(OCCCCCCOc2ccc(C(=N)N)cc2)cc1`: the IC50 was found to be 10.5 µM in the data set with L6, 0.036 µM in data set [5], 1.97 µM with Leishmania donovani and 0.015 µM with Plasmodium falciparum. Also, the selectivity ratio in [2] amounted to 700; in [3], 292; in data set [4] it was 5. The figures for the Survival in data set [7] and in data set [6] were above 44.3 days and above 51.8 days, respectively.

Consider `N=C(N)c1ccc(OCCCCCOc2ccc(/C(N)=N\O)cc2)cc1`, for which the IC50 was 11.6 µM in the data set with L6, 0.289 µM in data set [5], 55.6 µM in the data set with Leishmania donovani and 0.234 µM in the data set with Plasmodium falciparum. In addition, the selectivity ratio in data set [2] was 50; in data set [3], 40; in data set [4], below 1.
